Data on 53 molecules can be found in ChEMBL document CHEMBL3124771, “Design, synthesis and antitubercular evaluation of novel series of N-[4-(piperazin-1-yl)phenyl]cinnamamide derivatives” (Eur J Med Chem, 2014).

In brackets after ≈: the same amount, converted by molar mass. Where only a bound is given, the exact number is not on record here.

For series [1], the system named is Mycobacterium tuberculosis. Put plainly: Antitubercular activity against Mycobacterium tuberculosis H37Rv after 7 days by resazurin microtitre assay. The conditions noted are these: 168 h. In kind it is functional. In outline:
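M. tb H37Rv in Middlebrook 7H9 broth; compounds dissolved in DMSO (2 mg/ml stock), serially diluted in 96-well plate to 1.56–50 μg/ml, 100 μl cell suspension per well. After 7 days, 0.02% w/v resazurin added, incubated 1 more day; MIC = lowest concentration preventing blue-to-pink colour change (>90% inhibition), read visually. Isoniazid reference.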
Background: Alamar Blue is a resazurin reagent that responds to reducing activity.

Series [2] can be described thus: Selectivity index, ratio of IC50 for African green monkey Vero cells to MIC for Mycobacterium tuberculosis H37Rv. In kind it is toxicity, cell-based. The conditions noted are these: read-out: Selectivity Index. In outline: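 SI = Vero IC50 / H37Rv MIC. Vero cytotoxicity by MTT: subcultured cells exposed 72 h to 125, 62.5, 31.25 μg/ml; MTT added 4 h, formazan dissolved in DMSO. MIC by REMA: H37Rv in 7H9 broth, 1.56–50 μg/ml serial dilutions, 7 days then resazurin 1 day, visual colour read.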

The next series concerns Vero. Put plainly: Cytotoxicity against African green monkey Vero cells after 72 hrs by MTT assay. The conditions noted are these: Chlorocebus sabaeus. In kind it is cell-based. Summed up: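 Vero cells subcultured, then exposed to compound at 125, 62.5 and 31.25 μg/ml for 72 h. MTT added for a further 4 h; formazan dissolved in DMSO. Viability read from tetrazolium-to-formazan conversion and reported as IC50.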
(In general: Formazan colour is commonly taken as a measure of viable cells.)

With `CCN1CCN(c2ccc(NC(=O)/C=C/c3ccccc3)cc2)CC1`, the MIC90 in series [1] is 12.5 µg/mL (≈ 37.3 µM).
Same read-out and setting: as for `NNC(=O)c1ccncc1` [ISONIAZID], the figure is 0.39 µg/mL (≈ 2.84 µM).
`CCN1CCN(c2ccc(NC(=O)/C=C/c3ccccc3)cc2F)CC1` gave an MIC90 in series [1] of 12.5 µg/mL (≈ 35.4 µM). Further, the selectivity ratio in series [2] was more than 10. Besides, the IC50 in the series with Vero was more than 125 µg/mL.
Taken in the same sequence, the figures for `O=C(/C=C/c1ccc([N+](=O)[O-])cc1)Nc1ccc(N2CCN(C(=O)c3ccncc3)CC2)c(F)c1` were 12.5 µg/mL (≈ 26.3 µM), more than 10 and more than 125 µg/mL.
Regarding `CCN1CCN(c2ccc(NC(=O)/C=C/c3ccc([N+](=O)[O-])cc3)cc2)CC1`, the MIC90 in series [1] came out at 12.5 µg/mL (≈ 32.9 µM).
Same read-out and setting: the result for `O=C(/C=C/c1ccc([N+](=O)[O-])cc1)Nc1ccc(N2CCN(C(=O)c3ccc([N+](=O)[O-])cc3)CC2)c(F)c1` reads more than 50 µg/mL.
Same read-out and setting: the result for `CCOC(=O)N1CCN(c2ccc(NC(=O)/C=C/c3ccccc3)cc2F)CC1` reads more than 50 µg/mL; that for `CN1CCN(c2ccc(NC(=O)/C=C/c3ccc([N+](=O)[O-])cc3)cc2F)CC1`, 25 µg/mL (≈ 65 µM).
The same measure, in the same setting: the result for `O=C(/C=C/c1ccc([N+](=O)[O-])cc1)Nc1ccc(N2CCN(c3ccccn3)CC2)cc1` reads more than 50 µg/mL.
For `O=C(/C=C/c1ccccc1)Nc1ccc(N2CCN(C(=O)c3ccc(F)cc3)CC2)cc1`, in series [1], the MIC90 amounted to 25 µg/mL (≈ 58.2 µM).
For `CC(C)(C)OC(=O)N1CCN(c2ccc(NC(=O)/C=C/c3ccc([N+](=O)[O-])cc3)cc2F)CC1`, the MIC90 in series [1] was found to be 50 µg/mL (≈ 106 µM).
The same measure, in the same setting: the result for `O=C(/C=C/c1ccccc1)Nc1ccc(N2CCN(C(=O)c3ccncc3)CC2)cc1` reads 50 µg/mL (≈ 121 µM).
The same measure, in the same setting: the result for `O=C(/C=C/c1ccc([N+](=O)[O-])cc1)Nc1ccc(N2CCN(C(=O)c3ccc([N+](=O)[O-])cc3)CC2)cc1` reads more than 50 µg/mL; that for `CC(C)(C)OC(=O)N1CCN(c2ccc(NC(=O)/C=C/c3ccc([N+](=O)[O-])cc3)cc2)CC1`, 12.5 µg/mL (≈ 27.6 µM); that for `CN1CCN(c2ccc(NC(=O)/C=C/c3ccc([N+](=O)[O-])cc3)cc2)CC1`, 12.5 µg/mL (≈ 34.1 µM).
Still for that read-out and setting: as for `O=C(/C=C/c1ccccc1)Nc1ccc(N2CCN(C(=O)c3ccccc3C(F)(F)F)CC2)cc1`, the figure is 50 µg/mL (≈ 104 µM).
In series [1], `COC(=O)N1CCN(c2ccc(NC(=O)/C=C/c3ccc([N+](=O)[O-])cc3)cc2F)CC1` came in with an MIC90 of more than 50 µg/mL.
On the same count and under the same terms, as for `O=C(/C=C/c1ccc([N+](=O)[O-])cc1)Nc1ccc(N2CCNCC2)c(F)c1`, the figure is 12.5 µg/mL (≈ 33.7 µM); as for `O=C(/C=C/c1ccccc1)Nc1ccc(N2CCN(c3ccccn3)CC2)c(F)c1`, more than 50 µg/mL; as for `COC(=O)N1CCN(c2ccc(NC(=O)/C=C/c3ccc([N+](=O)[O-])cc3)cc2)CC1`, more than 50 µg/mL.
Still for that read-out and setting: the result for `CCN1CCN(c2ccc(NC(=O)/C=C/c3ccc([N+](=O)[O-])cc3)cc2F)CC1` reads more than 50 µg/mL; that for `O=C(/C=C/c1ccccc1)Nc1ccc(N2CCN(C(=O)c3cc(Cl)cc(Cl)c3)CC2)cc1`, more than 50 µg/mL.
Still for that read-out and setting: as for `O=C(/C=C/c1ccc([N+](=O)[O-])cc1)Nc1ccc(N2CCNCC2)cc1`, the figure is 50 µg/mL (≈ 142 µM); as for `O=C(/C=C/c1ccccc1)Nc1ccc(N2CCN(C(=O)Oc3ccccc3)CC2)c(F)c1`, more than 50 µg/mL.
Turning to `O=C(/C=C/c1ccccc1)Nc1ccc(N2CCN(C(=O)Oc3ccccc3)CC2)cc1`, in series [1], the MIC90 is more than 50 µg/mL.
On the same count and under the same terms, the result for `O=C(/C=C/c1ccc([N+](=O)[O-])cc1)Nc1ccc(N2CCN(C(=O)c3ccncc3)CC2)cc1` reads more than 50 µg/mL.
In the case of `CN1CCN(c2ccc(NC(=O)/C=C/c3ccccc3)cc2)CC1`, the MIC90 in series [1] came to 6.25 µg/mL (≈ 19.4 µM). Also, the selectivity ratio in series [2] was more than 10. In the series on Vero, this molecule returned a half-maximal inhibitory concentration (IC50) of more than 125 µg/mL.
In the case of `O=C(/C=C/c1ccccc1)Nc1ccc(N2CCN(C(=O)c3ccncc3)CC2)c(F)c1`, the MIC90 in series [1] was more than 50 µg/mL.
Still for that read-out and setting: as for `O=C(/C=C/c1ccc([N+](=O)[O-])cc1)Nc1ccc(N2CCN(C(=O)c3cc(Cl)cc(Cl)c3)CC2)cc1`, the figure is more than 50 µg/mL.
The same measure, in the same setting: the result for `O=C(/C=C/c1ccc([N+](=O)[O-])cc1)Nc1ccc(N2CCN(C(=O)c3ccccc3C(F)(F)F)CC2)c(F)c1` reads more than 50 µg/mL.
With `O=C(/C=C/c1ccccc1)Nc1ccc(N2CCNCC2)c(F)c1`, the MIC90 in series [1] turned out to be 25 µg/mL (≈ 76.8 µM).
Still for that read-out and setting: as for `O=C(/C=C/c1ccc([N+](=O)[O-])cc1)Nc1ccc(N2CCN(c3ccccn3)CC2)c(F)c1`, the figure is more than 50 µg/mL.
Same read-out and setting: as for `O=C(/C=C/c1ccc([N+](=O)[O-])cc1)Nc1ccc(N2CCN(C(=O)c3ccc(F)cc3)CC2)c(F)c1`, the figure is 12.5 µg/mL (≈ 25.4 µM).
Still for that read-out and setting: the result for `O=C(/C=C/c1ccc([N+](=O)[O-])cc1)Nc1ccc(N2CCN(C(=O)Oc3ccccc3)CC2)cc1` reads more than 50 µg/mL; that for `O=C(/C=C/c1ccc([N+](=O)[O-])cc1)Nc1ccc(N2CCN(C(=O)Oc3ccccc3)CC2)c(F)c1`, more than 50 µg/mL; that for `O=C(/C=C/c1ccccc1)Nc1ccc(N2CCN(C(=O)c3ccc([N+](=O)[O-])cc3)CC2)c(F)c1`, 12.5 µg/mL (≈ 26.3 µM).
`CCOC(=O)N1CCN(c2ccc(NC(=O)/C=C/c3ccc([N+](=O)[O-])cc3)cc2F)CC1`: the MIC90 in series [1] is more than 50 µg/mL.
The same measure, in the same setting: the result for `CC(C)(C)OC(=O)N1CCN(c2ccc(NC(=O)/C=C/c3ccccc3)cc2)CC1` reads 12.5 µg/mL (≈ 30.7 µM).
Still for that read-out and setting: the result for `O=C(/C=C/c1ccc([N+](=O)[O-])cc1)Nc1ccc(N2CCN(C(=O)c3cc(Cl)cc(Cl)c3)CC2)c(F)c1` reads 12.5 µg/mL (≈ 23 µM).
The same measure, in the same setting: as for `O=C(/C=C/c1ccccc1)Nc1ccc(N2CCN(C(=O)c3cc(Cl)cc(Cl)c3)CC2)c(F)c1`, the figure is 12.5 µg/mL (≈ 25.1 µM); as for `CCOC(=O)N1CCN(c2ccc(NC(=O)/C=C/c3ccccc3)cc2)CC1`, more than 50 µg/mL.
For `CN1CCN(c2ccc(NC(=O)/C=C/c3ccccc3)cc2F)CC1`, in series [1], the MIC90 was found to be 25 µg/mL (≈ 73.7 µM).
Turning to `O=C(/C=C/c1ccccc1)Nc1ccc(N2CCN(C(=O)c3ccccc3C(F)(F)F)CC2)c(F)c1`, the MIC90 in series [1] was 3.12 µg/mL (≈ 6.28 µM). Also, the selectivity ratio in series [2] is more than 40. The same molecule came in with a 50% inhibitory concentration (IC50) in the series with Vero of more than 125 µg/mL.
Regarding `O=C(/C=C/c1ccccc1)Nc1ccc(N2CCN(c3ccccn3)CC2)cc1`, the MIC90 in series [1] was more than 50 µg/mL.
Same read-out and setting: the result for `O=C(/C=C/c1ccccc1)Nc1ccc(N2CCN(C(=O)c3ccc(F)cc3)CC2)c(F)c1` reads more than 50 µg/mL.
On the same count and under the same terms, the result for `COC(=O)N1CCN(c2ccc(NC(=O)/C=C/c3ccccc3)cc2)CC1` reads more than 50 µg/mL; that for `O=C(/C=C/c1ccc([N+](=O)[O-])cc1)Nc1ccc(N2CCN(C(=O)c3ccccc3C(F)(F)F)CC2)cc1`, more than 50 µg/mL; that for `O=C(/C=C/c1ccccc1)Nc1ccc(N2CCN(C(=O)c3ccc([N+](=O)[O-])cc3)CC2)cc1`, more than 50 µg/mL.
Molecule `CC(C)(C)OC(=O)N1CCN(c2ccc(NC(=O)/C=C/c3ccccc3)cc2F)CC1` registered an MIC90 in series [1] of 50 µg/mL (≈ 118 µM).
The same measure, in the same setting: the result for `CCOC(=O)N1CCN(c2ccc(NC(=O)/C=C/c3ccc([N+](=O)[O-])cc3)cc2)CC1` reads more than 50 µg/mL.
On to `O=C(/C=C/c1ccc([N+](=O)[O-])cc1)Nc1ccc(N2CCN(C(=O)c3ccc(F)cc3)CC2)cc1`, for which the MIC90 in series [1] was 12.5 µg/mL (≈ 26.3 µM). The selectivity ratio in series [2] was more than 10. Moreover, the IC50 with Vero is more than 125 µg/mL.
Consider `O=C(/C=C/c1ccccc1)Nc1ccc(N2CCNCC2)cc1`, for which the MIC90 in series [1] is 12.5 µg/mL (≈ 40.7 µM).
On the same count and under the same terms, as for `COC(=O)N1CCN(c2ccc(NC(=O)/C=C/c3ccccc3)cc2F)CC1`, the figure is more than 50 µg/mL.

One may read the MIC90 as the lowest concentration that inhibits either 90% of growth or 90% of the strains tested, depending on the study. Broadly, the IC50 is the concentration that gives 50% inhibition.
